Results of several laboratories.
Lines come from different studies, so protocols differ.
GHSR: Growth hormone secretagogue receptor type 1 (GHSR, Homo sapiens, UniProt Q92847)
DRD3: D(3) dopamine receptor (DRD3, Homo sapiens, UniProt P35462)
CA12: Carbonic anhydrase 12 (CA12, Homo sapiens, UniProt O43570)
ACE: Angiotensin-converting enzyme (ACE, Homo sapiens, UniProt P12821)

| SMILES | target | assay | endpoint | value |
| --- | --- | --- | --- | --- |
| CC[C@H](C)[C@H](NC(=O)[C@H](C)NC(=O)[C@H](C)NC(=O)[C@H](CCC(=O)O)NC(=O)[C@H](CCCNC(=N)N)NC(=O)[C@H](CCC(=O)O)NC(=O)[C@H](CC(C)C)NC(=O)[C@H](CCSC)NC(=O)[C@H](CCCNC(=N)N)NC(=O)[C@H](CCCNC(=N)N)NC(=O)[C@H](CC(C)C)NC(=O)[C@H](Cc1c[nH]cn1)NC(=O)[C@H](CCC(=O)O)NC(=O)[C@@H]1CCCN1C(=O)[C@H](CO)NC(=O)[C@H](CC(C)C)NC(=O)[C@H](Cc1ccccc1)NC(=O)[C@H](Cc1ccc(O)cc1)NC(=O)[C@H](CO)NC(=O)CN)C(=O)N1CCC[C@H]1C(=O)N1CCC[C@H]1C(=O)N1CCC[C@H]1C(=O)N1CCC[C@H]1C(=O)N[C@H](C(=O)N1CCC[C@H]1C(=O)N1CCC[C@H]1C(=O)N[C@@H](CC(C)C)C(=O)O)C(C)C | GHSR | calcium signal, antagonist, fluorescence | IC50 | 1.37 µM |
| Cc1[nH]c(C)c(S(=O)(=O)Nc2ccc(S(F)(F)(F)(F)F)cc2)c1C(=O)N1CCC(F)(F)C1 | DRD3 | β-arrestin recruitment, antagonist | IC50 | 2.3 µM |
| CC[C@H](C)[C@H](NC(=O)[C@H](C)NC(=O)[C@H](C)NC(=O)[C@H](CCC(=O)O)NC(=O)[C@H](CCCNC(=N)N)NC(=O)[C@H](C)NC(=O)[C@H](CC(C)C)NC(=O)[C@H](CC(C)C)NC(=O)[C@H](CCCNC(=N)N)NC(=O)[C@H](CCCNC(=N)N)NC(=O)[C@H](CCC(=O)O)NC(=O)[C@H](Cc1c[nH]cn1)NC(=O)[C@H](CCC(=O)O)NC(=O)[C@@H]1CCCN1C(=O)[C@H](CO)NC(=O)[C@H](CC(C)C)NC(=O)[C@H](Cc1ccccc1)NC(=O)[C@H](Cc1c[nH]c2ccccc12)NC(=O)[C@H](CO)NC(=O)CN)C(=O)N1CCC[C@H]1C(=O)N1CCC[C@H]1C(=O)N1CCC[C@H]1C(=O)N1CCC[C@H]1C(=O)N[C@H](C(=O)N1CCC[C@H]1C(=O)N1CCC[C@H]1C(=O)N[C@@H](CC(C)C)C(=O)O)C(C)C | GHSR | calcium signal, agonist, fluorescence | EC50 | 0.27 µM |
| O=C(Nc1ccc(Br)cc1)Nc1ccc2c(c1)C=CCP(=O)(O)O2 | CA12 | enzyme activity, inhibitor, stopped-flow | Ki | > 10 µM |
| CCC(CNc1nc(-c2cn3ccnc3cc2C)nc2ccccc12)c1ccccc1 (stereo not drawn) | Sodium-dependent dopamine transporter (SLC6A3, Homo sapiens, UniProt Q01959) | ligand displacement, radioligand | IC50 | 4.59 µM |
| CCOC(=O)c1ccc(OC(=O)CCCCCN=C(N)N)cc1 | Kallikrein-2 (Homo sapiens, UniProt P20151) | enzyme activity, inhibitor | IC50 | 0.426 µM |
| Cc1[nH]c(C)c(S(=O)(=O)Nc2ccc(S(F)(F)(F)(F)F)cc2)c1C(=O)N(C)C | DRD3 | β-arrestin recruitment, antagonist | IC50 | 1.7 µM |
| Cc1ccc(C(=O)Nc2ccc3c(c2)C=CCP(=O)(O)O3)cc1 | CA12 | enzyme activity, inhibitor, stopped-flow | Ki | 0.0078 µM |
| CC(C)C[C@H](NC(=O)CNC(=O)[C@H](CCCNC(=N)N)NC(=O)[C@H](Cc1c[nH]c2ccccc12)NC(=O)[C@H](Cc1ccccc1)NC(=O)[C@@H]1CCCN1C(=O)CN)C(=O)N[C@@H](CO)C(=O)N[C@@H](CCCNC(=N)N)C(=O)N[C@@H](CCCNC(=N)N)C(=O)N1CCC[C@H]1C(=O)N[C@@H](CC(C)C)C(=O)N[C@@H](CCCNC(=N)N)C(=O)O | GHSR | calcium signal, antagonist, fluorescence | IC50 | 3.37 µM |
| O=C(Nc1cccc(Cl)c1)Nc1ccc2c(c1)C=CCP(=O)(O)O2 | CA12 | enzyme activity, inhibitor, stopped-flow | Ki | > 10 µM |
| CC[C@H](C)[C@H](NC(=O)[C@H](C)NC(=O)[C@H](CCCNC(=N)N)NC(=O)[C@H](CCC(=O)O)NC(=O)[C@H](CCCNC(=N)N)NC(=O)[C@H](CCC(=O)O)NC(=O)[C@H](CC(C)C)NC(=O)[C@H](CC(C)C)NC(=O)[C@H](CCCNC(=N)N)NC(=O)[C@H](CCCNC(=N)N)NC(=O)[C@H](CCC(N)=O)NC(=O)[C@H](Cc1c[nH]cn1)NC(=O)[C@H](CCC(=O)O)NC(=O)[C@@H]1CCCN1C(=O)[C@H](CO)NC(=O)[C@H](CC(C)C)NC(=O)[C@H](Cc1ccccc1)NC(=O)[C@H](Cc1c[nH]c2ccccc12)NC(=O)[C@H](CO)NC(=O)CN)C(=O)N1CCC[C@H]1C(=O)N1CCC[C@H]1C(=O)N1CCC[C@H]1C(=O)N1CCC[C@H]1C(=O)N[C@H](C(=O)N[C@H](C(=O)N1CCC[C@H]1C(=O)N[C@@H](CC(C)C)C(=O)O)C(C)C)C(C)C | GHSR | calcium signal, agonist, fluorescence | EC50 | 0.16 µM |
| O=C(Nc1cccc(C(F)(F)F)c1)Nc1ccc2c(c1)C=CCP(=O)(O)O2 | CA12 | enzyme activity, inhibitor, stopped-flow | Ki | > 10 µM |
| COC(=O)c1ccc(NS(=O)(=O)c2c(C)[nH]c(C)c2C(=O)N2CCC(F)(F)C2)cc1Cl | DRD3 | β-arrestin recruitment, antagonist | IC50 | 33 µM |
| CCCCC1CNC2CCc3ccc(OC)cc3C12 (racemic) | DRD3 | ligand displacement, radioligand | Ki | 5.03 µM |
| CC(C)C[C@H](NC(=O)[C@@H](N)C(C)C)C(=O)N[C@@H](CO)C(=O)N1CCC[C@H]1C(=O)N[C@@H](CCC(N)=O)C(=O)O | ACE | enzyme activity, inhibitor, absorbance | IC50 | 105 µM |
| N#C[Se]CCCCOc1ccc2c(-c3ccccc3)cc(=O)oc2c1 | CA12 | enzyme activity, inhibitor, stopped-flow | Ki | 0.296 µM |
| O=C(Nc1ccccc1)Nc1ccc2c(c1)C=CCP(=O)(O)O2 | CA12 | enzyme activity, inhibitor, stopped-flow | Ki | > 10 µM |
| CC(C)C[C@H](NC(=O)[C@@H](NC(=O)[C@@H](NC(=O)[C@@H]1CCCN1C(=O)[C@@H](N)CCC(=O)O)C(C)C)[C@@H](C)O)C(=O)O | ACE | enzyme activity, inhibitor | IC50 | ~432 µM |
| O=C(Nc1ccc2c(c1)C=CCP(=O)(O)O2)c1ccccc1I | CA12 | enzyme activity, inhibitor, stopped-flow | Ki | 0.0069 µM |
| CC[C@H](C)[C@H](NC(=O)[C@H](C)NC(=O)[C@H](C)NC(=O)[C@H](CCC(=O)O)NC(=O)[C@H](CCCNC(=N)N)NC(=O)[C@H](C)NC(=O)[C@H](CC(C)C)NC(=O)[C@H](CC(C)C)NC(=O)[C@H](CCCNC(=N)N)NC(=O)[C@H](CCCNC(=N)N)NC(=O)[C@H](C)NC(=O)[C@H](Cc1c[nH]cn1)NC(=O)[C@H](CCC(=O)O)NC(=O)[C@@H]1CCCN1C(=O)[C@H](CO)NC(=O)[C@H](CC(C)C)NC(=O)[C@H](Cc1ccccc1)NC(=O)[C@H](Cc1c[nH]c2ccccc12)NC(=O)[C@H](CO)NC(=O)CN)C(=O)N1CCC[C@H]1C(=O)N1CCC[C@H]1C(=O)N1CCC[C@H]1C(=O)N1CCC[C@H]1C(=O)N[C@H](C(=O)N[C@H](C(=O)N1CCC[C@H]1C(=O)N[C@@H](CC(C)C)C(=O)O)C(C)C)C(C)C | GHSR | calcium signal, agonist, fluorescence | EC50 | 0.15 µM |
| NC(=O)CC[C@H](N)C(=O)NCC(=O)NCC(=O)N[C@@H](CC(=O)O)C(=O)N[C@@H](Cc1ccccc1)C(=O)O | ACE | enzyme activity, inhibitor | IC50 | ~1090 µM |
